Our source for the Activity and IC50 values is ChEMBL document CHEMBL4732269, “Design, Synthesis, and Biological Evaluation of Imidazopyridines as PD-1/PD-L1 Antagonists” (ACS Med Chem Lett, 2021).

One may read the IC50 as the concentration at which inhibition is half-maximal.

Holding throughout (type): protein-complex assay
Assay [1] deals with T1, Programmed cell death protein 1/Programmed cell death 1 ligand 1 (Homo sapiens, UniProt Q15116+Q9NZQ7). Description: Antagonist activity at PD1/PD-L1 (unknown origin) assessed as disruption of PD-1/PD-L1 complex by measuring PD-L1 dimerization at 50 uM measured after 2 hrs by HTRF assay. For orientation: TR-FRET usually uses a lanthanide donor and a delayed reading to cut background.
T1 sequence (Q15116 whole entry): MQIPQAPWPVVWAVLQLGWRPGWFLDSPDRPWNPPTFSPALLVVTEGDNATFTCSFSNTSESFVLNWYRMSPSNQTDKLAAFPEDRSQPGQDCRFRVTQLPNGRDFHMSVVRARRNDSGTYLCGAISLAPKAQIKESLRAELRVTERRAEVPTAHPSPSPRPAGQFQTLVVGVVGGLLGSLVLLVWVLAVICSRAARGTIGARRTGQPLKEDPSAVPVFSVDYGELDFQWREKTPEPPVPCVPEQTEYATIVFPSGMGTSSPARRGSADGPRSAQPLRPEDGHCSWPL
T1 sequence (Q9NZQ7 whole entry): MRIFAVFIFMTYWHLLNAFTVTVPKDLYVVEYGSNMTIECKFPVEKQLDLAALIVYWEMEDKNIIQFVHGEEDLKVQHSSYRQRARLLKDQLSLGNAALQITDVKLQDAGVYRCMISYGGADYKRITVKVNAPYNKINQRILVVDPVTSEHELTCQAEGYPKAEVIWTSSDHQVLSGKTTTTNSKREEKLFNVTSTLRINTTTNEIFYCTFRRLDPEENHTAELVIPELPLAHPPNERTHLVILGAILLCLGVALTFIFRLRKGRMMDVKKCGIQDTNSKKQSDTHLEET

Assay [2] deals with T2, Programmed cell death protein 1/Programmed cell death 1 ligand 1 (Homo sapiens, UniProt Q9NZQ7). Description: Antagonist activity at human PD1/PD-L1 preincubated with PD-L1 for 1 hr followed by incubation with PD1 for 1 hr by ELISA.
T2 sequence (Q15116 whole entry): as the sequence (Q15116 whole entry) above
T2 sequence (Q9NZQ7 whole entry): as the sequence (Q9NZQ7 whole entry) above
Assay [3] has as its target T1, Programmed cell death protein 1/Programmed cell death 1 ligand 1. Put plainly: Antagonist activity at human PD1/PD-L1.
For assay [4] the target is unchanged. Description: Antagonist activity at PD1/PD-L1 (unknown origin) assessed as disruption of PD-1/PD-L1 complex by measuring PD-L1 dimerization by 1H-NMR analysis. Conditions: filed as antagonist. A digest of the protocol: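 PD-L1 was expressed in E. coli BL21 (DE3) as inclusion bodies, then refolded by drop-wise dilution into 0.1 M Tris pH 8.0, 1 M L-Arg HCl, 2 mM EDTA, and 0.25 mM each of oxidized and reduced glutathione. It was dialyzed against 10 mM Tris pH 8.0 with 20 mM NaCl. Final size-exclusion chromatography was run in PBS pH 7.4 for NMR.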

The target of assay [5] is T2, Programmed cell death protein 1/Programmed cell death 1 ligand 1. Put plainly: Antagonist activity at PD1/PD-L1 (unknown origin) assessed as disruption of PD-1/PD-L1 complex by measuring PD-L1 dimerization measured after 2 hrs by HTRF assay. In outline:
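PD-1/PD-L1 binding measured by HTRF with a commercial kit following the kit protocol, at 20 μL final volume. Each compound was run as its own dilution series, and plates were incubated 2 h at RT before the TR-FRET read. Signals were background-subtracted on the negative control and normalized to the positive control. Averaged data were fitted with a normalized Hill equation to give the IC50.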

In assay [6] the target is T1, Programmed cell death protein 1/Programmed cell death 1 ligand 1. Put plainly: Antagonist activity at PD1/PD-L1 (unknown origin).

Activity calls are given as the source filed them. The calls are words filed in the database; no cut-off is given here. Some results are limits rather than exact numbers.

Turning to `Cc1c(COc2ccc3nc([C@@H](N)CO)c(NCc4ccccc4)n3c2)cccc1-c1ccccc1`, the outcome in assay [1] was inactive.
With `Cc1c(COc2ccc3nc([C@H](N)CO)c(NCc4ccccc4)n3c2)cccc1-c1ccccc1`, the outcome in assay [1] was inactive.
In assay [2], `N#Cc1cncc(COc2cc(O[C@H]3CCc4c(-c5ccccc5F)cccc43)c(Cl)cc2CN2CC[C@@H](O)C2)c1` showed an IC50 of under 0.1 µM.
On to `Cc1c(-c2ccccc2)cccc1-c1nc2c(s1)CNCC2`, for which, in assay [3], the IC50 is at most 0.1 µM.
In the case of `Cc1c(COc2ccc3nc(CN)c(NCc4cccc(-c5nn[nH]n5)c4)n3c2)cccc1-c1ccc(F)cc1`, the outcome in assay [1] was inactive.
For the molecule `Cc1c(COc2ccc3nc(CN)c(NCCc4ccccc4)n3c2)cccc1-c1ccccc1`, the result in assay [4] and in assay [1] (filed as antagonist) was Active. Also, the IC50 in assay [5] stood at 16.8 µM.
As to `Cc1c(COc2ccc3nc(CN)c(NC(C)c4ccccc4)n3c2)cccc1-c1ccccc1` (stereo not drawn), the outcome in assay [4] and in assay [1] (filed as antagonist) was Active. Further, the IC50 in assay [5] turned out to be 9.33 µM.
In assay [6], `CC(O)C(NC(=O)NC(CC(N)=O)c1nc(C(N)CO)no1)C(=O)O` (stereo not drawn) showed an IC50 of 5000 µM.
On to `Cc1c(COc2ccc3nc(CN)c(NCc4ccccc4)n3c2)cccc1-c1ccc2c(c1)OCCO2`, for which the IC50 in assay [5] came to 22.9 µM. Moreover, in assay [1] (filed as antagonist), the result was Active.
In the case of `Cc1c(Oc2ccc3nc(CN)c(NCc4ccccc4)n3c2)cccc1-c1ccccc1`, the outcome in assay [4] and in assay [1] (filed as antagonist) was Active.
On to `Cc1c(COc2ccc3nc(CN)c(NCc4ccccc4)n3c2)cccc1-c1ccccc1`, for which the outcome in assay [4] and in assay [1] (filed as antagonist) was Active. Further, the IC50 in assay [5] was 10.2 µM.
With `Cc1c(COc2ccc3nc(CN)c(NCc4cccc(C#N)c4)n3c2)cccc1-c1ccc(F)cc1`, the result in assay [1] was inactive.
Consider `Cc1c(COc2ccc3nc(CN)c(NCCc4ccccc4)n3c2)cccc1-c1ccc(F)cc1`, for which the outcome in assay [1] was inactive.
`Cc1cc2nc(CN)c(NCc3ccccc3)n2cc1OCc1cccc(-c2ccc3c(c2)OCCO3)c1C`: in assay [5], the IC50 was found to be 1.83 µM. Besides, the result in assay [1] (filed as antagonist) was Active.
